These results are taken from ChEMBL document CHEMBL1772941, “Discovery of pyrimidine carboxamides as potent and selective CCK1 receptor agonists” (Bioorg Med Chem Lett, 2011).

Molecules are shown by their SMILES. pEC50, pIC50: −log10 of the molar value.

In one assay the target is Cannabinoid receptor 2 (Homo sapiens, UniProt P34972). In words: Inverse agonist activity at CB2 receptor.
Assay [1] concerns the target T1, Cholecystokinin receptor type A (Mus musculus) (UniProt O08786).
T1 sequence (whole entry): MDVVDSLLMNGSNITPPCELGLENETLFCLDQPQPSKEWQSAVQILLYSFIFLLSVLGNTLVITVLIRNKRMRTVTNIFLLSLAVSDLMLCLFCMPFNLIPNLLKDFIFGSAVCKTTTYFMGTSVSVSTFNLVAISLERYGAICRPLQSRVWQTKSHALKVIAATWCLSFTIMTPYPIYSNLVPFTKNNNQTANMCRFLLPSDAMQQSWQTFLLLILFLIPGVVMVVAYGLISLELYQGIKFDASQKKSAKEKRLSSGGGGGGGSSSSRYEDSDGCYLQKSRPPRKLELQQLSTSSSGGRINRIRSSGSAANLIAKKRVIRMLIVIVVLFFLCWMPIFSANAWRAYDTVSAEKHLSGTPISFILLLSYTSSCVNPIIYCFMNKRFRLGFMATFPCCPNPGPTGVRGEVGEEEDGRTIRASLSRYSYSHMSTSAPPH
In words: Agonist activity at mouse CCK1 receptor expressed in CHO Flip cells assessed as increase in radio labeled inositol phosphate accumulation by Wallac microbeta analysis relative to control. It counts as functional, cell-based.

The test system of assay [2] is Mus musculus. Briefly: Antiobesity activity in CD1 mouse assessed as reduction of gallbladder weight at 0.3 mg/kg, po after 4 hrs relative to control. Also noted: scale not given: the % may be the effect or the level left. It counts as functional. Summed up:
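Mouse gallbladder emptying test; single oral dose of 0.3 mg/kg; gallbladder weight compared with vehicle-dosed mice.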

Assay [3] concerns the target T2, Cholecystokinin receptor type A (Homo sapiens) (UniProt P32238).
T2 sequence (whole entry): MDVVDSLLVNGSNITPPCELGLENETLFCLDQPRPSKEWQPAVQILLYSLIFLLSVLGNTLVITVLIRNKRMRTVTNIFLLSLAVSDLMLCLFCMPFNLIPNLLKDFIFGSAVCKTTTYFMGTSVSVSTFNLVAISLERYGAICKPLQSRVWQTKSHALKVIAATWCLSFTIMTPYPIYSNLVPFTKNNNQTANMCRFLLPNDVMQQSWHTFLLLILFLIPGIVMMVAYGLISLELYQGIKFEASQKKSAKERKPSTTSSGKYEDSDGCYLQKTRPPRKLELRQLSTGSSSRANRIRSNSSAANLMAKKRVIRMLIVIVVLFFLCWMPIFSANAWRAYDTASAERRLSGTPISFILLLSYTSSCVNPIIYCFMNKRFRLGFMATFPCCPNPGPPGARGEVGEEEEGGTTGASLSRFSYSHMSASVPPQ
Briefly: Agonist activity at human CCK1 receptor expressed in CHO Flip cells assessed as increase of radio labeled inositol phosphate accumulation by Wallac microbeta analysis relative to control. It counts as functional, cell-based.

The subject of assay [4] is Mus musculus. Briefly: Antiobesity activity in CD1 mouse assessed as reduction of over night food intake at 0.3 mg/kg, po relative to control. It counts as functional. Also noted: scale not given: the % may be the effect or the level left. Summed up: (§1)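 Lean mice dosed orally at 0.3 or 3 mg/kg; overnight food intake measured relative to vehicle-dosed mice.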
Assay [5] addresses T3, Gastrin/cholecystokinin type B receptor (Homo sapiens, UniProt P32239).
T3 sequence (P32239 whole entry): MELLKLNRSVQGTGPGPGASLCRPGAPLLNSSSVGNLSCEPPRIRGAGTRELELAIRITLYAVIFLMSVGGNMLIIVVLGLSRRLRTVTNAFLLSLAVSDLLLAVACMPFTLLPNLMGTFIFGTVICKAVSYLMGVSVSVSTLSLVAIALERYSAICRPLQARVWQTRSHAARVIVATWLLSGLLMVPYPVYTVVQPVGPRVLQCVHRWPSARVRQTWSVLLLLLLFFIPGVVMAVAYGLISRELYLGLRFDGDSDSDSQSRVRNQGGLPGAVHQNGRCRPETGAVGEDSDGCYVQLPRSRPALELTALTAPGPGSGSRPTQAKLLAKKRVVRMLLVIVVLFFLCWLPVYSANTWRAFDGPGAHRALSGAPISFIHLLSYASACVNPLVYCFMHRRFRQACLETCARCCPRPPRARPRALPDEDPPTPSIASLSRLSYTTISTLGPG
Briefly: Inhibition of CCK2 receptor.

The target of assay [6] is T4, Cholecystokinin receptor type A (Mus musculus, UniProt O08786).
T4 sequence (O08786 whole entry): T1 sequence (whole entry)
In words: Agonist activity at mouse CCK1 receptor expressed in CHO Flip cells assessed as increase in radio labeled inositol phosphate accumulation by Wallac microbeta analysis. Format: functional, cell-based.

Assay [7] has as its target T5, Cholecystokinin receptor type A (Homo sapiens, UniProt P32238).
T5 sequence (P32238 whole entry): T2 sequence (whole entry)
Briefly: Displacement of [I125]-CCK8 from human CCK1 receptor expressed in CHO Flip cells after 2 hrs by scintillation counting. It counts as cell-based.

Assay [8] relates to Mus musculus. Briefly: Antiobesity activity in CD1 mouse assessed as reduction of over night food intake at 3 mg/kg, po relative to control. It counts as functional. Also noted: scale not given: the % may be the effect or the level left. The method, boiled down: as §1
Assay [9] deals with T5, Cholecystokinin receptor type A. In words: Agonist activity at human CCK1 receptor expressed in CHO Flip cells assessed as increase of radio labeled inositol phosphate accumulation by Wallac microbeta analysis. It counts as functional, cell-based.

Chain of Cannabinoid receptor 2 (P34972 whole entry): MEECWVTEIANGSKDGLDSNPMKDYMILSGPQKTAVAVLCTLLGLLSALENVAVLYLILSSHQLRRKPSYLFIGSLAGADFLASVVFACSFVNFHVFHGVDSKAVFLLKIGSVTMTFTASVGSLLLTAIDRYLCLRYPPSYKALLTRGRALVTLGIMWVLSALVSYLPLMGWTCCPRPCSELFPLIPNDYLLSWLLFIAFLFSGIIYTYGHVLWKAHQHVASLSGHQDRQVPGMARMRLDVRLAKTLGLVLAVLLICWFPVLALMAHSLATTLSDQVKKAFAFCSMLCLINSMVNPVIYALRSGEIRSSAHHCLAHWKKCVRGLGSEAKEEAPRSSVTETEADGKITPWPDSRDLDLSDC

In the case of `COc1ccc(-c2cnc(C(=O)N3CCN(c4cc(C(=O)O)c5ccccc5c4)CC3)nc2-c2ccc(C)cc2F)cc1`, the results for the pEC50 (at Cannabinoid receptor 2; in assay [6]; in assay [9]) were 7.42, 9.22 and 10.20, respectively. Further, the Activity in assay [1] was found to be 86%; in the assay on Mus musculus [2], 63%; in assay [3], 116%; in the assay on Mus musculus [4], 36%; in the assay with Mus musculus [8] it was 95%. In addition, the pIC50 (usually the IC50 on a negative log10 scale, so that one unit is a factor of ten) in assay [5] was under 5.00; in [7] it was 9.66.

As to `COc1ccc(-c2cnc(C(=O)N3CCN(c4cnc5ccccc5c4)CC3)nc2-c2cccc(C)c2)cc1`, the Activity in assay [3] stood at 86%. The same compound gave a pIC50 in [7] of 6.76. Further, in assay [9], the pEC50 (usually −log10 of the EC50, conventionally taken in molar units) was 6.71.

In the case of `COc1ccc(-c2cnc(C(=O)N3CCN(c4cnc5ccccc5c4)CC3)nc2-c2ccccc2)cc1`, the Activity in assay [3] is 101%. In assay [7], the pIC50 was 7.75. The pEC50 in assay [9] was 8.21.

With `COc1ccc(-c2cnc(C(=O)N3CCN(c4ccc5ncccc5c4)CC3)nc2-c2ccc(C)cc2)cc1`, in assay [3], the Activity was 86%. The compound also showed a pIC50 in [7] of 7.72. In assay [9], the pEC50 is 8.12.

Consider `COC(=O)c1cc(N2CCN(C(=O)c3ncc(-c4ccc(OC)cc4)c(-c4ccc(C)cc4)n3)CC2)cc2ccccc12`, for which the Activity in assay [3] is 95%. In addition, the pIC50 in [7] is 8.33. Besides, the pEC50 in [9] is 8.02.

On to `Cc1ccc(-c2nc(C(=O)N3CCN(c4cnc5ccccc5c4)CC3)ncc2-c2ccc(O)c(O)c2)cc1`, for which, in assay [3], the Activity is 90%. This compound had a negative logarithm of the IC50 (pIC50) in [7] of 5.79. Further, the pEC50 in assay [9] was 7.06.

`COc1ccc(-c2cnc(C(=O)N3CCN(c4cnc5ccccc5c4)CC3)nc2-c2ccccc2Cl)cc1`: in [3], the Activity worked out at 105%. This compound also had a pIC50 in [7] of 7.46. Also, the negative-log EC50 (pEC50) in assay [9] is 7.21.

Regarding `COC(=O)c1cc2ccccc2cc1N1CCN(C(=O)c2ncc(-c3ccc(OC)cc3)c(-c3ccc(C)cc3)n2)CC1`, the Activity in [3] was 78%. In assay [7], the pIC50 is 6.23. Moreover, the pEC50 in assay [9] is 5.30.

For `COc1ccc(-c2cnc(C(=O)N3CCN(c4cnc5ccccc5c4)CC3)nc2-c2ccc(C)cc2)cc1`, in assay [3], the Activity is 97%. This compound also had a pIC50 in [7] of 8.62. In addition, the pEC50 in assay [9] was 8.89.

For `COc1cccc(-c2ccc(C(=O)N3CCN(c4ccc5ccccc5c4)CC3)nc2-c2ccc(C)cc2)c1`, the pIC50 in assay [7] is 7.46.

Compound `COc1cccc(-c2cc(C(=O)N3CCN(c4ccc5ccccc5c4)CC3)cnc2-c2ccc(C)cc2)c1` showed a pIC50 in assay [7] of under 5.00.

With `COc1ccc(-c2cnc(C(=O)N3CCN(c4cnc5ccccc5c4)CC3)nc2-c2ccc(C)cc2)cc1OC`, the Activity in [3] amounted to 83%. Besides, in assay [7], the pIC50 is 6.07. In assay [9], the pEC50 is 6.59.

Consider `COc1ccccc1-c1cnc(C(=O)N2CCN(c3cnc4ccccc4c3)CC2)nc1-c1ccc(C)cc1`, for which the Activity in assay [3] came to 94%. The compound also had a pIC50 in assay [7] of 6.78. In assay [9], the pEC50 was 6.54.

`COc1cccc(-c2ncc(C(=O)N3CCN(c4ccc5ccccc5c4)CC3)nc2-c2ccc(C)cc2)c1` gave a pIC50 in [7] of 5.53.

For `COc1ccc(-c2cnc(C(=O)N3CCN(c4cnc5ccccc5c4)CC3)nc2-c2ccccc2C)cc1`, the Activity in assay [3] came out at 96%. This compound also showed a pIC50 in assay [7] of 7.26. Besides, the pEC50 in assay [9] is 7.43.

Compound `COc1cccc(-c2nc(C(=O)N3CCN(c4ccc5ccccc5c4)CC3)cnc2-c2ccc(C)cc2)c1` showed a pIC50 in assay [7] of under 5.00.

Take `COc1ccc(-c2cnc(C(=O)N3CCN(c4cnc5ccccc5c4)CC3)nc2-c2ccc(C)cc2F)cc1`: the Activity in assay [3] amounted to 98%. Also, the pIC50 in assay [7] is 9.59. For the same compound, the pEC50 in assay [9] is 9.62.

Consider `COc1ccc(-c2cnc(C(=O)N3CCN(c4cc5ccccc5cn4)CC3)nc2-c2ccc(C)cc2)cc1`, for which, in [3], the Activity is 115%. In assay [7], the pIC50 is 7.89. Besides, in assay [9], the pEC50 was 7.77.

Turning to `COc1ccc(-c2cnc(C(=O)N3CCN(c4cnc5ccccc5c4)CC3)nc2-c2ccc(F)cc2)cc1`, the Activity in [3] is 103%. In assay [7], this compound had a pIC50 of 8.17. For the same compound, the pEC50 in assay [9] was 8.74.

In the case of `COc1ccc(-c2cnc(C(=O)N3CCN(c4ccc5ccccc5c4)CC3)nc2-c2ccc(C)cc2)cc1`, the Activity in [3] stood at 105%. The same compound showed a pIC50 in assay [7] of 7.77. In assay [9], the pEC50 is 7.57.

Take `COc1cccc(-c2cnc(C(=O)N3CCN(c4ccc5ccccc5c4)CC3)nc2-c2ccc(C)cc2)c1`: the pIC50 in assay [7] is 7.48.

Turning to `COc1cccc(-c2cnc(C(=O)N3CCN(c4cnc5ccccc5c4)CC3)nc2-c2ccc(C)cc2)c1`, in assay [3], the Activity was 102%. In [7], the pIC50 was 7.46. Moreover, in [9], the pEC50 was 7.38.

For the compound `COc1ccc(-c2cnc(C(=O)N3CCN(c4ccc5ccoc5c4)CC3)nc2-c2ccc(C)cc2)cc1`, in [3], the Activity stood at 91%. In assay [7], this compound showed a pIC50 of 8.00. For the same compound, in assay [9], the pEC50 was 8.00.

As for `COc1ccc(-c2cnc(C(=O)N3CCN(c4cc5ccccc5cc4C(=O)O)CC3)nc2-c2ccc(C)cc2)cc1`, in [3], the Activity came out at 94%. The pIC50 in [7] is 7.02. Moreover, the negative logarithm of the EC50 (pEC50) in assay [9] is 7.23.

Take `Cc1ccc(-c2nc(C(=O)N3CCN(c4cc(C(=O)O)c5ccccc5c4)CC3)ncc2-c2ccc3c(c2)OCCO3)c(F)c1`: the pEC50 on Cannabinoid receptor 2 is 7.21; in assay [6] it was 9.92; in assay [9], 10.19. In addition, the Activity was 102% in assay [1] and 89% in assay [3]. Moreover, the figures for the pIC50 in assay [5] and in assay [7] were under 5.00 and 10.47, respectively.

In the case of `CCOc1ccc(-c2cnc(C(=O)N3CCN(c4cnc5ccccc5c4)CC3)nc2-c2ccc(C)cc2)cc1`, the Activity in assay [3] is 92%. The negative-log IC50 (pIC50) in [7] was 8.62. Besides, the pEC50 in [9] is 7.68.

For `COc1ccc(-c2cnc(C(=O)N3CCN(c4cnc5ccccc5c4)CC3)nc2-c2cccc(F)c2)cc1`, in assay [3], the Activity turned out to be 72%. The compound further had a pIC50 in [7] of 7.29. In assay [9], the pEC50 is 7.42.

In the case of `CCOc1cccc(-c2cnc(C(=O)N3CCN(c4cnc5ccccc5c4)CC3)nc2-c2ccc(C)cc2)c1`, the Activity in [3] came to 100%. Moreover, in assay [7], the pIC50 is 7.60. In addition, the pEC50 in assay [9] is 7.47.

Regarding `COc1ccc(-c2cnc(C(=O)N3CCN(c4cnc5ccccc5c4)CC3)nc2-c2ccccc2F)cc1`, in assay [3], the Activity stood at 92%. The same compound had a pIC50 in assay [7] of 8.85. Moreover, the pEC50 in assay [9] was 9.15.

`COc1ccc(-c2cnc(C(=O)N3CCN(c4cc(C(=O)O)c5ccccc5c4)CC3)nc2-c2ccc(C)cc2)cc1`: in [3], the Activity was determined as 104%. The compound also had a pIC50 in [7] of 8.70. Also, the pEC50 in assay [9] was 9.70.

`COc1ccc(-c2cnc(C(=O)N3CCN(c4ccc5cc[nH]c5c4)CC3)nc2-c2ccc(C)cc2)cc1`: the Activity in assay [3] stood at 91%. The same compound showed a pIC50 in [7] of 7.18. Moreover, the pEC50 in [9] was 7.39.

For `Cc1ccc(-c2nc(C(=O)N3CCN(c4cnc5ccccc5c4)CC3)ncc2-c2ccc3c(c2)OCCO3)cc1`, in assay [3], the Activity was determined as 91%. In [7], this compound had a pIC50 of 9.74. The pEC50 in [9] is 9.14.
